# UPR XBP1 act – adaptive UPR (XBP1) activation | activation, % at 20 µM | 0.33% of 330,000 active | CHO-XBP1 luciferase reporter, IRE1-XBP1 UPR activation, luminescence; percent of tunicamycin response, DMSO as zero | AID 463104;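 active = versus positive control, 20 µM dose yields 30% or more activation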;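 also: 100% = tunicamycin at 10 µg/mL and 0% = DMSO only wells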
#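 Material – CHO cell line with stable XBP1 luciferase reporter · Buffer or medium – F12 plus 10% FBS · Compound – single point, 20 µM final compound, 1% DMSO · Schedule – 16-18 h cell attachment at 37 °C, then 6 h compound exposure · Signal – Steady-Glo luminescence read · Benchmarks – high control tunicamycin 10 µg/mL final, low control DMSO vehicle only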
# Dynein cargo inh – blocks dynein driven cargo transport along microtubules | 3617.4 mouse cells, GR-EGFP nuclear translocation imaging; test concentration mostly 20 µM; stimulated with dexamethasone, 1 µM; hits give low values | z-score, hits read low | 0.47% of 220,000 active | AID 1381;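 active = plate z-score of nuclear minus cytoplasmic receptor signal below a set negative limit, without overly bright fluorescence or cell loss, cut at about -3.5 in these data, passing the limit was not always enough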;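 also: z-score of nuclear minus cytoplasmic ring GR-EGFP intensity difference per well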
#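 Medium: Induction medium lacking tetracycline, stripped serum | Probe or stimulus: 1.0 µM final dexamethasone stimulus | Schedule: 48 h induction, then 1 h compound, then 30 min agonist, 37 °C | Signal: Automated 10x imaging of fixed Hoechst-stained cells | Evaluation: Per-cell GR-EGFP intensity, nucleus versus surrounding cytoplasmic ring, well-averaged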
# UPR CHOP act – apoptotic UPR (CHOP) activation; 0.34% of 330,000 active; CHO-CHOP luciferase reporter, luminescence; percent of tunicamycin response over DMSO baseline; activation, % at 10 µM;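 active = at 10 µM dose, activation of 40% or more, normalized to positive control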;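 also: 100% = tunicamycin at 10 µg/mL and 0% = DMSO alone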
#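 Dosing – one dose, 10 µM in 0.5% DMSO · System – CHO-CHOP cells, stable luciferase reporter of PERK-eIF2a-CHOP signalling · Input – 500 cells/well · Control set – tunicamycin 10 µg/mL final as positive, DMSO-only wells as negative · Timing – 6 h compound treatment, 37 °C · Measure – % activation vs tunicamycin · Technique – luminescence read with Steady-Glo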
# T cruzi repl – T. cruzi replication inhibition; T. cruzi beta-gal in NIH3T3, luminescence, 90 h; inhibition, % (no concentration beside the values); 1.4% of 300,000 active; AID 1885;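 active = mean inhibition across valid replicates above about 55%, limit read from the data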;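 also: signal also drops with host cell toxicity which is not excluded here; 0% = plate median of DMSO wells and 100% = zero luminescence signal; higher percent means less beta-gal luminescence so fewer parasites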
#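 System: Mouse NIH/3T3 fibroblasts infected with β-gal-expressing T. cruzi Tulahuen C4 | Quantity: NIH/3T3 cells, 5,000 per well | Reagent: 5000 reporter trypomastigotes per well | Dosing: Compound pinned at 50 nL/well, DMSO | Schedule: 3 h host attachment, then at least 90 h co-culture | Detection: GalScreen luminescence, 60 min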
# Lmaj promast – reduces viability of Leishmania major promastigotes; resazurin fluorescence viability; 9% of 200,000 active; inhibition, % at 10 µM; AID 1063; in the data active = inhibition above about 50%;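 also: promastigotes grown with compound for 44 hours at 28 °C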
# CHOP inh – blocks CHOP induction under ER stress | CHO-K1 CHOP-promoter luciferase, tunicamycin-induced, 15-18 h | AID 2732 | 3.8% of 220,000 active | inhibition, % at 10 µM;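 active = compounds that reduced the stress-induced luciferase reporter signal by more than about 70% of percent inhibition, limit read from the data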;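 also: 0% = tunicamycin plus vehicle and 100% = wells without tunicamycin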
# * = called active by the depositor; . = no result shown. Many of the other results were omitted from the sample, so hits are more common in it than they were.
SMILES,UPR XBP1 act,Dynein cargo inh,UPR CHOP act,T cruzi repl,Lmaj promast,CHOP inh
COc1ccc(-c2nc(N)nc(C)c2-c2ccc(Cl)cc2)c(O)c1,6,.,-1,11,.,.
Cc1ccc(C(=O)N2N=C(c3ccccc3O)CC2c2ccccc2)cc1 (stereo unspecified),1,.,0,19,.,.
CC1(CCCN2C(=O)c3ccccc3C2=O)OCCO1,0,.,3,-3,.,.
CC1CN(CCOc2ccc([N+](=O)[O-])cc2)CC(C)O1 (stereo unspecified),-1,1.2,2,-7,85*,14
COc1ccc(NC(=O)COc2ccc(/C=N/NC(=O)c3cccnc3)cc2OC)cc1,1,0.16,2,-7,55*,17
COc1ccccc1NC(=O)COc1cc(Br)c(CNCCCN2CCOCC2)cc1OC,-1,-0.7,-1,46,55*,-19
COCc1nnc(NC(=O)c2ccc(S(=O)(=O)N3CCCc4ccccc43)cc2)o1,4,0.92,1,-42,1,12
COc1ccc(/C=N/NC(=O)c2cccc(S(=O)(=O)N3CCCC3)c2)cc1O,-1,.,0,.,.,.
COCCn1c(SCC(=O)NC2CC2)nc2ccccc21,0,.,0,.,.,.
O=C(Nc1cccnc1Cl)c1cc([N+](=O)[O-])ccc1Cl,-2,-0.32,2,66*,20,-64
COc1cccc(C=Nc2ccccc2C(=O)Nc2ccccc2)c1O,-2,-0.78,5,-12,52*,6
C[C@H]1CC[C@@]2(O[C@H](CCO)C[C@H](O)[C@H]2O)O1,-1,.,1,-18,.,.
NS(=O)(=O)c1ccc(CCNC(=O)c2cc([N+](=O)[O-])ccc2N2CCCCC2)cc1,1,.,-1,31,.,.
COc1ccc(/C=C/C(=O)N(CC(C)C)CC(C)C)cc1Br,-1,0.3,-3,.,12,84*
O=C(Nc1ccc(C(=O)N2CCOCC2)cc1)c1cc(-c2cccnc2)nc2ccc(Br)cc12,-3,1,-2,-6,7,42
Cc1nn(-c2ccccc2)c(N2CCCC2)c1/C=N/NC(=O)c1cccc(S(=O)(=O)Nc2ccc(Cl)cc2)c1,0,-0.27,3,20,52*,48
COc1nc(Nc2ccccc2F)nc(OC)n1,-1,.,6,-9,.,.
CC1(C)CC2CC(C)(CN2C(=O)COC(=O)c2ccccc2C(F)(F)F)C1 (stereo unspecified),-2,.,0,.,.,.
COc1ccc(OCc2cccc(C(=O)Nc3ccc(CN4CCCCC4)cc3)c2)cc1,-7,-0.43,-1,31,78*,9
NC(=O)NC(CC(=O)NNC(=O)c1cccs1)c1ccc(Cl)cc1 (stereo unspecified),1,.,0,.,.,.
COc1ccccc1/C=C1\CCCC2=C1Nc1nnnn1C2c1ccccc1OC (stereo unspecified),.,-2.7,.,.,79*,84*
c1csc(-c2noc(CN3CCc4sccc4C3)n2)c1,0,-1.7,1,34,-6,42
C/C(=N/NC(N)=S)c1ccc(Br)s1,-1,-1.3,-1,61*,4,14
COc1cccc(C(=O)COc2ccccc2-c2ccccc2)c1,-3,-0.048,0,9,53*,29
COc1ccc(C(c2nnnn2C2CCCCC2)N2CCN(c3ccc(OC)cc3)CC2)cc1 (stereo unspecified),-4,-0.66,-1,34,89*,-22
COc1cc(C(=O)O/N=C2\C=CC(=O)C=C2C)cc(OC)c1OC,-4,-1,12,-18,97*,94*
COc1ccc(CN2CCN(Cc3ccc(C)cc3)CC2)c(OC)c1,-2,.,1,57*,.,.
O=C(CSc1nccn1Cc1ccccc1)NC1CCCC1,3,.,2,-8,.,.

# Compound activity (PubChem)
